The results in this text go back to PubChem BioAssay AID624073 (Broad Institute, 2012).

The subject of test [1] is P. aeruginosa PAK growth with EDDHA, OD600, 28 h. Briefly: P. aeruginosa PAK growth delay under chelation, dose response, whole organism, PAK strain, OD600, EDDHA, dry powder, set 3 (AID 624073). An outline of the steps: (§1)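 Also added: EDDHA 2 µM. Test system: Pseudomonas aeruginosa PAK wild-type strain, whole bacterial cells. Read-out: bacterial growth measured as OD600 absorbance. Buffer or medium: succinate M9 medium, pH 7.0. Incubation: 28 h exposure at 30 °C.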

Test in test [2]: as above
The conditions noted are these: P. aeruginosa PAK growth with EDDHA, OD600, 28 h; at 100 µM (top of the series). The procedure, abridged:
as §1

Activity calls are given as the source filed them.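 How the source made its calls: active means fitted OD600 growth curve drops 35% below untreated wells at up to twice the top tested dose; inconclusive means flat curve with 30 to 70% drop, or poor fit; inactive means the rest, including rising growth signal.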 A value given as a limit tells only on which side of the number the result lay.

Turning to `N#CC(c1cccc(C(F)(F)F)n1)c1ccc(Cl)cc1F` (stereo unspecified), the AC35 in test [1] was 13.7 µM.
In the case of `CCCCC(C#N)c1ccc(F)cn1` (stereo unspecified), the activity change, negative = inhibition in test [2] was -13.8% (inactive).
As to `N#CC(c1cccc(Cl)n1)c1ccc(Cl)cc1F` (stereo unspecified), the AC35 in test [1] is 47.5 µM.
Still for that read-out and setting: with `N#CC(c1ccc(Cl)cc1)c1cccc(Cl)n1` (stereo unspecified) the figure was 40.9 µM.
Turning to `COCCC(C#N)c1ccc(F)cc1` (stereo unspecified), in test [2], the activity change, negative = inhibition was 1.49% (inactive).
For `N#CC(c1ccc(Cl)cc1)c1cccc(C(F)(F)F)n1` (stereo unspecified), the AC35 in test [1] was 12.8 µM.
In the case of `N#CC(c1ccc(F)cc1)c1cccc(C(F)(F)F)n1` (stereo unspecified), the AC35 in test [1] was 15.4 µM.
Take `N#CC(c1ccc(Cl)cc1)c1ccc(Cl)cn1` (stereo unspecified): the AC35 in test [1] was 87.7 µM.
On the same count and under the same terms, with `N#CC(c1ccc(Cl)cc1)c1ncccc1Cl` (stereo unspecified) the figure was 77.8 µM.
Regarding `COCCNC(C#N)c1ccc(Cl)cc1` (stereo unspecified), the activity change, negative = inhibition in test [2] is -2.37% (inactive).
Consider `CCCCC(c1ccc(Cl)cc1)c1nn[nH]n1` (stereo unspecified), for which the AC35 in test [1] was > 100 µM (inactive).
